Measurements taken from ChEMBL document CHEMBL4219167, “Disulfiram-based disulfides as narrow-spectrum antibacterial agents” (Bioorg Med Chem Lett, 2018).
Values after ≈ are worked out from the molar mass of the structure shown.

Columns and labels:
[1] = tested on: Yersinia pseudotuberculosis; assay: Antibacterial activity against Yersinia pseudotuberculosis P61 after 20 hrs by broth microdilution assay; type: functional; conditions: P61, 20 h
How it was run: (§1)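 Yersinia cultured in tryptic soy broth at 28°C. A 0.5 McFarland suspension diluted 1:100 receives serial dilutions of agents from 1 mM or 1 mg/mL DMSO stocks; control antibiotics are in water.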

Escherichia coli = assay: Antibacterial activity against Escherichia coli DC10B after 20 hrs by broth microdilution assay; type: functional
How it was run: (§2)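 Medium is tryptic soy broth, 37°C. Overnight culture is adjusted to 0.5 McFarland, diluted 1:100 and exposed to serial dilutions (test agents from 1 mM or 1 mg/mL DMSO stocks; control antibiotics in water). Incubation lasts 20 h. MIC is the lowest concentration with no visible growth.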

Yersinia pestis [2] = assay: Antibacterial activity against Yersinia pestis Kim D2 after 20 hrs by broth microdilution assay; type: functional; conditions: Kim D2, 20 h
Corynebacterium striatum = assay: Antibacterial activity against Corynebacterium striatum FS-1 after 20 hrs by broth microdilution assay; type: functional; conditions: FS-1, 20 h
Bacillus anthracis [3] = assay: Antibacterial activity against Bacillus anthracis UM23-1 after 20 hrs by broth microdilution assay; type: functional; conditions: UM23-1, 20 h
Streptococcus pyogenes = assay: Antibacterial activity against Streptococcus pyogenes H293 after 20 hrs by broth microdilution assay; type: functional; conditions: H293, 20 h
Yersinia enterocolitica = assay: Antibacterial activity against Yersinia enterocolitica WA-314 after 20 hrs by broth microdilution assay; type: functional; conditions: WA-314, 20 h; how it was run: as §1
Staphylococcus aureus [4] = assay: Antibacterial activity against methicillin-resistant Staphylococcus aureus COL after 20 hrs by broth microdilution assay; type: functional
Listeria monocytogenes = assay: Antibacterial activity against Listeria monocytogenes Gibson after 20 hrs by broth microdilution assay; type: functional
How it was run: (§3)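 Brain heart infusion broth at 37°C; E. faecium under 5% CO2. Cells at 0.5 McFarland are diluted 1:100 and exposed to serial dilutions (DMSO stocks 1 mM or 1 mg/mL; controls in water).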

Streptococcus pneumoniae = assay: Antibacterial activity against Streptococcus pneumoniae TCH8431 after 20 hrs by broth microdilution assay; type: functional; conditions: TCH8431, 20 h
Proteus mirabilis = assay: Antibacterial activity against Proteus mirabilis HM-752 after 20 hrs by broth microdilution assay; type: functional; conditions: HM-752, 20 h; how it was run: as §2
Klebsiella pneumoniae = assay: Antibacterial activity against Klebsiella pneumoniae 700603 after 20 hrs by broth microdilution assay; type: functional; conditions: Klebsiella pneumoniae, 700603, 20 h; how it was run: as §2
Bacillus anthracis [5] = assay: Antibacterial activity against Bacillus anthracis Weybridge after 20 hrs by broth microdilution assay; type: functional
Bacillus anthracis [6] = assay: Antibacterial activity against Bacillus anthracis Ames 35 after 20 hrs by broth microdilution assay; type: functional; conditions: Ames 35, 20 h
Citrobacter freundii = assay: Antibacterial activity against Citrobacter freundii 4_7_47CFAA after 20 hrs by broth microdilution assay; type: functional
How it was run: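 Brucella broth, 37°C, 5% CO2. Inoculum is 0.5 McFarland diluted 1:100, with serial drug dilutions from DMSO stocks (1 mM or 1 mg/mL) and control antibiotics in water.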

Brucella neotomae = assay: Antibacterial activity against Brucella neotomae 5K33 after 20 hrs by broth microdilution assay; type: functional; conditions: 5K33, 20 h
Shigella dysenteriae = assay: Antibacterial activity against Shigella dysenteriae Newcastle 1934 after 20 hrs by broth microdilution assay; type: functional; conditions: Newcastle 1934, 20 h; how it was run: as §2
Francisella tularensis = assay: Antibacterial activity against Francisella tularensis Utah 112 after 20 hrs by broth microdilution assay; type: functional; conditions: Utah 112, 20 h
Burkholderia multivorans = assay: Antibacterial activity against Burkholderia multivorans CF2 after 20 hrs by broth microdilution assay; type: functional; conditions: CF2, 20 h; how it was run: as §2
[7] = tested on: Staphylococcus epidermidis; assay: Antibacterial activity against vancomycin-intermediate resistant Staphylococcus epidermidis NRS6 after 20 hrs by broth microdilution assay; type: functional; conditions: NRS6, 20 h
Enterococcus faecium = assay: Antibacterial activity against vancomycin-resistant Enterococcus faecium ATCC 700221 after 20 hrs by broth microdilution assay; type: functional; conditions: ATCC 700221, 20 h; how it was run: as §3
Streptococcus agalactiae = assay: Antibacterial activity against Streptococcus agalactiae SGBS005 after 20 hrs by broth microdilution assay; type: functional; conditions: SGBS005, 20 h
Salmonella typhi = assay: Antibacterial activity against Salmonella typhi Ty2 after 20 hrs by Todd Hewitt broth broth microdilution method; type: functional, Salmonella enterica subsp. enterica serovar Typhi str. Ty2; conditions: Salmonella enterica
Micrococcus luteus = assay: Antibacterial activity against Micrococcus luteus SK58 after 20 hrs by broth microdilution assay; type: functional; conditions: SK58, 20 h
Acinetobacter baumannii = assay: Antibacterial activity against Acinetobacter baumannii AB5075 after 20 hrs by broth microdilution assay; type: functional; conditions: AB5075, 20 h
Staphylococcus aureus [8] = assay: Antibacterial activity against vancomycin-resistant Staphylococcus aureus HIP14300 after 20 hrs by broth microdilution assay; type: functional; conditions: HIP14300, 20 h
Staphylococcus aureus [9] = assay: Antibacterial activity against vancomycin-intermediate resistant Staphylococcus aureus AR-217 after 20 hrs by broth microdilution assay; type: functional; conditions: AR-217, 20 h
Rhodococcus erythropolis = assay: Antibacterial activity against Rhodococcus erythropolis SK121 after 20 hrs by broth microdilution assay; type: functional; conditions: SK121, 20 h
How it was run: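 R. erythropolis grown in brain heart infusion broth at 30°C. A 0.5 McFarland suspension diluted 1:100 is treated with serial dilutions from 1 mM or 1 mg/mL DMSO stocks; control antibiotics are in water.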

Bacillus anthracis [10] = assay: Antibacterial activity against Bacillus anthracis Sterne 34F2 after 20 hrs by broth microdilution assay; type: functional; conditions: Sterne 34F2, 20 h
Vibrio cholerae = assay: Antibacterial activity against Vibrio cholerae TS D4 after 20 hrs by Todd Hewitt broth broth microdilution method; type: functional; conditions: TS D4, 20 h
Pseudomonas aeruginosa = assay: Antibacterial activity against Pseudomonas aeruginosa ATCC 15442 after 20 hrs by broth microdilution assay; type: functional; conditions: ATCC 15442, 20 h; how it was run: as §2
Burkholderia cepacia = assay: Antibacterial activity against Burkholderia cepacia UCB 717 after 20 hrs by broth microdilution assay; type: functional; conditions: UCB 717, 20 h; how it was run: as §2
Yersinia pestis [11] = assay: Antibacterial activity against Yersinia pestis Kuma D7 after 20 hrs by broth microdilution assay; type: functional; conditions: Kuma D7, 20 h
Bacillus cereus = assay: Antibacterial activity against Bacillus cereus Gibson 971 after 20 hrs by broth microdilution assay; type: functional; conditions: Gibson 971, 20 h

Compound	MIC [1] [µM]	MIC (Escherichia coli) [µM]	MIC (Yersinia pestis [2]) [µM]	MIC (Corynebacterium striatum) [µM]	MIC (Streptococcus pyogenes) [µM]	MIC (Staphylococcus aureus [4]) [µM]	MIC (Streptococcus pneumoniae) [µM]	MIC (Proteus mirabilis) [µM]	MIC (Citrobacter freundii) [µM]	MIC (Francisella tularensis) [µM]	MIC (Burkholderia multivorans) [µM]	MIC [7] [µM]	MIC (Enterococcus faecium) [µM]	MIC (Streptococcus agalactiae) [µM]	MIC (Salmonella typhi) [µM]	MIC (Acinetobacter baumannii) [µM]	MIC (Staphylococcus aureus [8]) [µM]	MIC (Staphylococcus aureus [9]) [µM]	MIC (Rhodococcus erythropolis) [µM]	MIC (Vibrio cholerae) [µM]	further results
CCN(CC)C(=S)SSC	> 32	> 32	16 (≈ 3.13 µg/mL)	> 32	32 (≈ 6.25 µg/mL)	32 (≈ 6.25 µg/mL)	> 32	> 32	> 32	32 (≈ 6.25 µg/mL)	32 (≈ 6.25 µg/mL)	32 (≈ 6.25 µg/mL)	> 32	> 32	> 32	> 32	16 (≈ 3.13 µg/mL)	8 (≈ 1.56 µg/mL)	16 (≈ 3.13 µg/mL)	32 (≈ 6.25 µg/mL)	MIC (Bacillus anthracis [3]): 2 µM (≈ 0.391 µg/mL); MIC (Yersinia enterocolitica): > 32 µM; MIC (Listeria monocytogenes): 32 µM (≈ 6.25 µg/mL); MIC (Klebsiella pneumoniae): > 32 µM; MIC (Bacillus anthracis [5]): 4 µM (≈ 0.782 µg/mL); MIC (Bacillus anthracis [6]): 4 µM (≈ 0.782 µg/mL); MIC (Brucella neotomae): > 32 µM; MIC (Shigella dysenteriae): > 32 µM; MIC (Micrococcus luteus): 32 µM (≈ 6.25 µg/mL); MIC (Bacillus anthracis [10]): 4 µM (≈ 0.782 µg/mL); MIC (Pseudomonas aeruginosa): > 32 µM; MIC (Burkholderia cepacia): > 32 µM; MIC (Yersinia pestis [11]): 16 µM (≈ 3.13 µg/mL); MIC (Bacillus cereus): 1 µM (≈ 0.195 µg/mL)
CCN(CC)C(=S)SSC1CCCCC1 [CYCLOHEXYL DIETHYLCARBAMO(DITHIOPEROXO)THIOATE]	–	–	–	–	16 (≈ 4.22 µg/mL)	32 (≈ 8.43 µg/mL)	> 32	–	–	–	–	32 (≈ 8.43 µg/mL)	> 32	> 32	–	–	32 (≈ 8.43 µg/mL)	16 (≈ 4.22 µg/mL)	–	–	–
O=C(O)c1cn(C2CC2)c2cc(N3CCNCC3)c(F)cc2c1=O [CIPROFLOXACIN]	≤ 0.5	≤ 0.5	≤ 0.5	> 32	–	–	–	≤ 0.5	≤ 0.5	≤ 0.5	8 (≈ 2.65 µg/mL)	–	–	–	≤ 0.5	≤ 0.5	–	–	≤ 0.5	≤ 0.5	MIC (Yersinia pestis [11]): ≤ 0.5 µM
CCN(CC)C(=S)SSC(C)C [ISOPROPYL DIETHYLCARBAMO(DITHIOPEROXO)THIOATE]	–	–	–	–	32 (≈ 7.15 µg/mL)	> 32	> 32	–	–	–	–	> 32	> 32	> 32	–	–	> 32	32 (≈ 7.15 µg/mL)	–	–	–
CCN(CC)C(=S)SSc1ccccc1	–	–	–	–	> 32	32 (≈ 8.24 µg/mL)	> 32	–	–	–	–	16 (≈ 4.12 µg/mL)	> 32	> 32	–	–	16 (≈ 4.12 µg/mL)	16 (≈ 4.12 µg/mL)	–	–	–
CCCCCSSC(=S)N(CC)CC	> 32	> 32	32 (≈ 8.05 µg/mL)	32 (≈ 8.05 µg/mL)	> 32	16 (≈ 4.02 µg/mL)	> 32	> 32	> 32	32 (≈ 8.05 µg/mL)	> 32	8 (≈ 2.01 µg/mL)	> 32	> 32	> 32	> 32	16 (≈ 4.02 µg/mL)	8 (≈ 2.01 µg/mL)	16 (≈ 4.02 µg/mL)	> 32	MIC (Bacillus anthracis [3]): 4 µM (≈ 1.01 µg/mL); MIC (Yersinia enterocolitica): > 32 µM; MIC (Listeria monocytogenes): 8 µM (≈ 2.01 µg/mL); MIC (Klebsiella pneumoniae): > 32 µM; MIC (Bacillus anthracis [5]): 8 µM (≈ 2.01 µg/mL); MIC (Bacillus anthracis [6]): 4 µM (≈ 1.01 µg/mL); MIC (Brucella neotomae): 32 µM (≈ 8.05 µg/mL); MIC (Shigella dysenteriae): > 32 µM; MIC (Micrococcus luteus): 16 µM (≈ 4.02 µg/mL); MIC (Bacillus anthracis [10]): 4 µM (≈ 1.01 µg/mL); MIC (Pseudomonas aeruginosa): > 32 µM; MIC (Burkholderia cepacia): > 32 µM; MIC (Yersinia pestis [11]): 32 µM (≈ 8.05 µg/mL); MIC (Bacillus cereus): 1 µM (≈ 0.251 µg/mL)
CCN(CC)C(=S)SSCc1ccccc1	> 32	> 32	16 (≈ 4.34 µg/mL)	32 (≈ 8.69 µg/mL)	> 32	8 (≈ 2.17 µg/mL)	> 32	> 32	> 32	32 (≈ 8.69 µg/mL)	32 (≈ 8.69 µg/mL)	8 (≈ 2.17 µg/mL)	32 (≈ 8.69 µg/mL)	> 32	> 32	> 32	8 (≈ 2.17 µg/mL)	2 (≈ 0.543 µg/mL)	16 (≈ 4.34 µg/mL)	> 32	MIC (Bacillus anthracis [3]): 2 µM (≈ 0.543 µg/mL); MIC (Yersinia enterocolitica): > 32 µM; MIC (Listeria monocytogenes): 8 µM (≈ 2.17 µg/mL); MIC (Klebsiella pneumoniae): > 32 µM; MIC (Bacillus anthracis [5]): 4 µM (≈ 1.09 µg/mL); MIC (Bacillus anthracis [6]): 4 µM (≈ 1.09 µg/mL); MIC (Brucella neotomae): 32 µM (≈ 8.69 µg/mL); MIC (Shigella dysenteriae): > 32 µM; MIC (Micrococcus luteus): 16 µM (≈ 4.34 µg/mL); MIC (Bacillus anthracis [10]): 4 µM (≈ 1.09 µg/mL); MIC (Pseudomonas aeruginosa): > 32 µM; MIC (Burkholderia cepacia): > 32 µM; MIC (Yersinia pestis [11]): 32 µM (≈ 8.69 µg/mL); MIC (Bacillus cereus): 2 µM (≈ 0.543 µg/mL)
